≈ marks a conversion by molar mass, not a printed value.
Experiments:
[1] = Antioxidant activity assessed as superoxide radical scavenging activity at 0.5 mM by NBT reduction assay; assay type: functional
Procedure, shortened: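 Superoxide generated by an NADH/phenazine methosulphate system. The mix held 40 µl of 280 µM NADH, 40 µl of 80 µM NBT, 20 µl of 8 µM PMS, 10 µl of 1 mM sample in DMSO, and 0.1 M phosphate buffer pH 7.4 (concentrations are of the added solutions). Ran at room temperature, read formazan at 560 nm, and calculated %RSA = 100 − (OD test/OD control × 100).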

Aspergillus fumigatus = assay: Antimicrobial activity against Aspergillus fumigatus at 100 ug/ml after 24 hrs by cup diffusion method; assay type: functional; details: for zone of inhibition at 100 µg/mL: read-out: DIZ
Procedure, shortened: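 Cup diffusion on potato dextrose agar plates inoculated with the fungus, with samples dissolved in DMSO. Incubated at 45 °C for A. fumigatus. Read the diameter of the clear zone of inhibition around the sample.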

Trichoderma viride = assay: Antimicrobial activity against Trichoderma viride at 100 ug/ml after 24 hrs by cup diffusion method; assay type: functional; details: for zone of inhibition at 100 µg/mL: read-out: DIZ
Procedure, shortened: (§1)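 Cup diffusion on fungus-inoculated potato dextrose agar plates, with samples in DMSO. Incubated at 30 °C. Read the diameter of the clear inhibition zone surrounding the sample.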

Yarrowia lipolytica = assay: Antimicrobial activity against Candida lipolytica at 100 ug/ml after 24 hrs by cup diffusion method; assay type: functional; details: for zone of inhibition at 100 µg/mL: read-out: DIZ; procedure, shortened: as §1
Aspergillus niger = assay: Antimicrobial activity against Aspergillus niger at 100 ug/ml after 24 hrs by cup diffusion method; assay type: functional; details: for zone of inhibition at 100 µg/mL: read-out: DIZ; procedure, shortened: as §1
Leishmania major = assay: Antileishmanial activity against Leishmania major promastigotes after 72 hrs; assay type: functional, organism-based
Procedure, shortened: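 Cultured Leishmania major parasites in M199 with 10% foetal bovine serum, 25 mM HEPES, and penicillin/streptomycin, at 24 °C with shaking. Harvested log-phase cells and diluted them to 2 × 10^6 cells/ml. Made 1 mg/ml DMSO stocks and serially diluted them in medium. Used DMSO as the negative control and amphotericin B as the positive control.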

With `O=C(/C=C/c1ccc(-n2ccnc2)cc1)c1ccc(Cl)cc1Cl` the Activity [1] was 3.3%, the zone of inhibition at 100 µg/mL (Aspergillus fumigatus) was 15 mm and the zone of inhibition at 100 µg/mL (Trichoderma viride) was 2 mm. For the same compound, the zone of inhibition at 100 µg/mL (Yarrowia lipolytica) was 4 mm, the zone of inhibition at 100 µg/mL (Aspergillus niger) was 1 mm and the IC50 (Leishmania major) was 0.72 µg/mL (≈ 2.1 µM).
With `O=C(/C=C/c1ccc(-n2ccnc2)cc1)c1ccc(F)c(F)c1` the Activity [1] was 8.3%, the zone of inhibition at 100 µg/mL (Aspergillus fumigatus) was 18 mm and the zone of inhibition at 100 µg/mL (Trichoderma viride) was 3 mm. For the same compound, the zone of inhibition at 100 µg/mL (Yarrowia lipolytica) was 4 mm, the zone of inhibition at 100 µg/mL (Aspergillus niger) was 4 mm and the IC50 (Leishmania major) was 0.89 µg/mL (≈ 2.87 µM).
In the case of `C[C@@H]1[C@H](O)[C@@H](C)/C=C/C=C/C=C/C=C/C=C/C=C/C=C/[C@H](O[C@@H]2O[C@H](C)[C@@H](O)[C@H](N)[C@@H]2O)C[C@@H]2O[C@](O)(C[C@@H](O)C[C@@H](O)[C@H](O)CC[C@@H](O)C[C@@H](O)CC(=O)O[C@H]1C)C[C@H](O)[C@H]2C(=O)O` [AMPHOTERICIN B], the IC50 (Leishmania major) is reported as 0.56 µg/mL (≈ 0.606 µM).
In the case of `O=C(/C=C/c1ccc(-n2ccnc2)cc1)c1ccccc1Cl`, the Activity [1] is reported as 70.4%, the zone of inhibition at 100 µg/mL (Aspergillus fumigatus) is reported as 19 mm and the zone of inhibition at 100 µg/mL (Trichoderma viride) is reported as 5 mm. The zone of inhibition at 100 µg/mL (Yarrowia lipolytica) was 5 mm, the zone of inhibition at 100 µg/mL (Aspergillus niger) was 5 mm and the IC50 (Leishmania major) was 0.93 µg/mL (≈ 3.01 µM).
Compound `O=C(/C=C/c1ccc(-n2ccnc2)cc1)c1c(Cl)cccc1Cl` has an Activity [1] of 47.7%, a zone of inhibition at 100 µg/mL (Aspergillus fumigatus) of 20 mm and a zone of inhibition at 100 µg/mL (Trichoderma viride) of 6 mm. For the same compound, the zone of inhibition at 100 µg/mL (Yarrowia lipolytica) was 7 mm, the zone of inhibition at 100 µg/mL (Aspergillus niger) was 4 mm and the IC50 (Leishmania major) was 0.67 µg/mL (≈ 1.95 µM).
For `O=C(/C=C/c1ccc(-n2ccnc2)cc1)c1ccc(Cl)c(Cl)c1`, the Activity [1] was 0.4%, the zone of inhibition at 100 µg/mL (Aspergillus fumigatus) was 10 mm and the zone of inhibition at 100 µg/mL (Trichoderma viride) was 6 mm. The zone of inhibition at 100 µg/mL (Yarrowia lipolytica) was 7 mm, the zone of inhibition at 100 µg/mL (Aspergillus niger) was 2 mm and the IC50 (Leishmania major) was 0.99 µg/mL (≈ 2.88 µM).
In the case of `O=C(/C=C/c1ccc(-n2ccnc2)cc1)c1cccc(F)c1F`, the Activity [1] is reported as 16.7%, the zone of inhibition at 100 µg/mL (Aspergillus fumigatus) is reported as 19 mm and the zone of inhibition at 100 µg/mL (Trichoderma viride) is reported as 4 mm. For the same compound, the zone of inhibition at 100 µg/mL (Yarrowia lipolytica) was 3 mm, the zone of inhibition at 100 µg/mL (Aspergillus niger) was 4 mm and the IC50 (Leishmania major) was 0.83 µg/mL (≈ 2.67 µM).
NYSTATIN showed an inhibition zone (IZ) (Aspergillus fumigatus) of 22 mm, an inhibition zone (IZ) (Trichoderma viride) of 17 mm and an inhibition zone (IZ) (Yarrowia lipolytica) of 16 mm. The inhibition zone (IZ) (Aspergillus niger) was 10 mm.
In the case of `O=C(/C=C/c1ccc(-n2ccnc2)cc1)c1cccc(O)c1`, the Activity [1] is reported as 8.65%, the zone of inhibition at 100 µg/mL (Aspergillus fumigatus) is reported as 5 mm and the zone of inhibition at 100 µg/mL (Trichoderma viride) is reported as 6 mm. It also gave a zone of inhibition at 100 µg/mL (Yarrowia lipolytica) of 5 mm, a zone of inhibition at 100 µg/mL (Aspergillus niger) of 5 mm and an IC50 (Leishmania major) of 0.96 µg/mL (≈ 3.31 µM).
`O=C(/C=C/c1ccc(-n2ccnc2)cc1)c1ccc(Cl)cc1` showed an Activity [1] of 90.1%, a zone of inhibition at 100 µg/mL (Aspergillus fumigatus) of 20 mm and a zone of inhibition at 100 µg/mL (Trichoderma viride) of 9 mm. The zone of inhibition at 100 µg/mL (Yarrowia lipolytica) was 10 mm, the zone of inhibition at 100 µg/mL (Aspergillus niger) was 8 mm and the IC50 (Leishmania major) was 0.92 µg/mL (≈ 2.98 µM).
For `O=C(/C=C/c1ccc(-n2ccnc2)cc1)c1ccccc1F`, the Activity [1] was 79.2%, the zone of inhibition at 100 µg/mL (Aspergillus fumigatus) was 17 mm and the zone of inhibition at 100 µg/mL (Trichoderma viride) was 5 mm. For the same compound, the zone of inhibition at 100 µg/mL (Yarrowia lipolytica) was 5 mm, the zone of inhibition at 100 µg/mL (Aspergillus niger) was 3 mm and the IC50 (Leishmania major) was 0.98 µg/mL (≈ 3.35 µM).
Work on `O=C(/C=C/c1ccc(-n2ccnc2)cc1)c1ccccc1` yielded an Activity [1] of 81.9%, a zone of inhibition at 100 µg/mL (Aspergillus fumigatus) of 18 mm and a zone of inhibition at 100 µg/mL (Trichoderma viride) of 3 mm. The zone of inhibition at 100 µg/mL (Yarrowia lipolytica) was 4 mm, the zone of inhibition at 100 µg/mL (Aspergillus niger) was 4 mm and the IC50 (Leishmania major) was 0.91 µg/mL (≈ 3.32 µM).
Work on `O=C(/C=C/c1ccc(-n2ccnc2)cc1)c1cc(Cl)ccc1Cl` yielded an Activity [1] of 18.8%, a zone of inhibition at 100 µg/mL (Aspergillus fumigatus) of 19 mm and a zone of inhibition at 100 µg/mL (Trichoderma viride) of 10 mm. For the same compound, the zone of inhibition at 100 µg/mL (Yarrowia lipolytica) was 10 mm, the zone of inhibition at 100 µg/mL (Aspergillus niger) was 6 mm and the IC50 (Leishmania major) was 0.99 µg/mL (≈ 2.88 µM).
For `COc1cccc(C(=O)/C=C/c2ccc(-n3ccnc3)cc2)c1`, the Activity [1] was 83.9%, the zone of inhibition at 100 µg/mL (Aspergillus fumigatus) was 16 mm and the zone of inhibition at 100 µg/mL (Trichoderma viride) was 8 mm. The zone of inhibition at 100 µg/mL (Yarrowia lipolytica) was 7 mm, the zone of inhibition at 100 µg/mL (Aspergillus niger) was 3 mm and the IC50 (Leishmania major) was 0.98 µg/mL (≈ 3.22 µM).
For `O=C(/C=C/c1ccc(-n2ccnc2)cc1)c1ccc(Cl)c(Cl)c1Cl`, the Activity [1] was 2.4%, the zone of inhibition at 100 µg/mL (Aspergillus fumigatus) was 10 mm and the zone of inhibition at 100 µg/mL (Trichoderma viride) was 6 mm. It also gave a zone of inhibition at 100 µg/mL (Yarrowia lipolytica) of 6 mm, a zone of inhibition at 100 µg/mL (Aspergillus niger) of 1 mm and an IC50 (Leishmania major) of 0.63 µg/mL (≈ 1.67 µM).
`O=C(/C=C/c1ccc(-n2ccnc2)cc1)c1ccc(Br)cc1` gave an Activity [1] of 42.1%, a zone of inhibition at 100 µg/mL (Aspergillus fumigatus) of 18 mm and a zone of inhibition at 100 µg/mL (Trichoderma viride) of 9 mm. It also gave a zone of inhibition at 100 µg/mL (Yarrowia lipolytica) of 8 mm, a zone of inhibition at 100 µg/mL (Aspergillus niger) of 4 mm and an IC50 (Leishmania major) of 0.86 µg/mL (≈ 2.43 µM).
With `CCCOC(=O)c1cc(O)c(O)c(O)c1` the Activity [1] was 91.3%.
In the case of `O=C(/C=C/c1ccc(-n2ccnc2)cc1)c1ccc(I)cc1`, the Activity [1] is reported as 40.4%, the zone of inhibition at 100 µg/mL (Aspergillus fumigatus) is reported as 10 mm and the zone of inhibition at 100 µg/mL (Trichoderma viride) is reported as 2 mm. It also gave a zone of inhibition at 100 µg/mL (Yarrowia lipolytica) of 3 mm, a zone of inhibition at 100 µg/mL (Aspergillus niger) of 2 mm and an IC50 (Leishmania major) of 0.92 µg/mL (≈ 2.3 µM).
Work on `O=C(/C=C/c1ccc(-n2ccnc2)cc1)c1ccc(F)cc1` yielded an Activity [1] of 64.5%, a zone of inhibition at 100 µg/mL (Aspergillus fumigatus) of 1 mm and a zone of inhibition at 100 µg/mL (Trichoderma viride) of 1 mm. For the same compound, the zone of inhibition at 100 µg/mL (Yarrowia lipolytica) was 1 mm, the zone of inhibition at 100 µg/mL (Aspergillus niger) was 2 mm and the IC50 (Leishmania major) was 0.71 µg/mL (≈ 2.43 µM).
In the case of `COc1ccc(C(=O)/C=C/c2ccc(-n3ccnc3)cc2)cc1`, the Activity [1] is reported as 66%, the zone of inhibition at 100 µg/mL (Aspergillus fumigatus) is reported as 17 mm and the zone of inhibition at 100 µg/mL (Trichoderma viride) is reported as 6 mm. For the same compound, the zone of inhibition at 100 µg/mL (Yarrowia lipolytica) was 6 mm, the zone of inhibition at 100 µg/mL (Aspergillus niger) was 3 mm and the IC50 (Leishmania major) was 0.98 µg/mL (≈ 3.22 µM).
With `COc1ccc(C(=O)/C=C/c2ccc(-n3ccnc3)cc2)cc1OC` the Activity [1] was 51%, the zone of inhibition at 100 µg/mL (Aspergillus fumigatus) was 10 mm and the zone of inhibition at 100 µg/mL (Trichoderma viride) was 4 mm. It also gave a zone of inhibition at 100 µg/mL (Yarrowia lipolytica) of 4 mm, a zone of inhibition at 100 µg/mL (Aspergillus niger) of 3 mm and an IC50 (Leishmania major) of 0.82 µg/mL (≈ 2.45 µM).
`O=C(/C=C/c1ccc(-n2ccnc2)cc1)c1c(F)cccc1F` showed an Activity [1] of 69.5%, a zone of inhibition at 100 µg/mL (Aspergillus fumigatus) of 15 mm and a zone of inhibition at 100 µg/mL (Trichoderma viride) of 5 mm. It also gave a zone of inhibition at 100 µg/mL (Yarrowia lipolytica) of 7 mm, a zone of inhibition at 100 µg/mL (Aspergillus niger) of 4 mm and an IC50 (Leishmania major) of 0.97 µg/mL (≈ 3.13 µM).
`O=C(/C=C/c1ccc(-n2ccnc2)cc1)c1ccccc1Br` gave an Activity [1] of 76%, a zone of inhibition at 100 µg/mL (Aspergillus fumigatus) of 18 mm and a zone of inhibition at 100 µg/mL (Trichoderma viride) of 2 mm. It also gave a zone of inhibition at 100 µg/mL (Yarrowia lipolytica) of 3 mm, a zone of inhibition at 100 µg/mL (Aspergillus niger) of 4 mm and an IC50 (Leishmania major) of 0.86 µg/mL (≈ 2.43 µM).
